Reference: ChEMBL document CHEMBL1135468 (J Med Chem, 2002)
*1 amine or outer side, *2 acyl side, *3 side chain or, on linkers, in order; H or OH if unused. Where a SMILES comes first, the peptide text is derived from it. Bridges are numbered along the chain shown (N, C = ends). [ ]: non-standard residue; d: D form. The star is where a group is joined. 6FAM = O=C1OC2(c3ccc(O)cc3Oc3cc(O)ccc32)c2cc(C(=O)*)ccc21; X1 = O=C([C@@H](O)CS[*:2])[*:1]; Orn = NCCC[C@H](N)C(=O)O; Mpa = O=C(O)CCS

Assays:
Vasopressin V1b receptor = biological target: T1, Vasopressin V1b receptor (Homo sapiens, UniProt P47901); test: Binding affinity towards human Vasopressin V1b receptor
T1 sequence (P47901 whole entry): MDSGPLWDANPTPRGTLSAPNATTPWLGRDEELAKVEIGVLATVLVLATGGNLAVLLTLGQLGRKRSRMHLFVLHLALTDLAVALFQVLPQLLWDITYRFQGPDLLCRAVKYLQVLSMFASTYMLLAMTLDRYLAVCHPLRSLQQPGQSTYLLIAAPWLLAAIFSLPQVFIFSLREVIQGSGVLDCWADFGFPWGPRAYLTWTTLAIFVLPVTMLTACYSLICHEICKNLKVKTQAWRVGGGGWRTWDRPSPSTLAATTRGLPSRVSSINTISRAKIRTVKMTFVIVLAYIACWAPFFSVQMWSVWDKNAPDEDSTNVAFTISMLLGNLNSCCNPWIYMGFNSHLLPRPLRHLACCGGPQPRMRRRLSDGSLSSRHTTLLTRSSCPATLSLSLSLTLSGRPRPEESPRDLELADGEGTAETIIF
Summary of the method: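 Competition binding on membranes from CHO cells stably expressing one human receptor, butyrate-treated (5 mM, overnight). Radioligands: OT, 200-250 pM [125I]OTA or 120-180 pM [125I]HO-LVA; V1a, 40-60 pM [125I]HO-LVA; V1b, 1-3 nM [3H]AVP. Competitor 1 pM-1 µM; nonspecific with 1 µM unlabeled ligand; 1 h, 30 °C. Ki by nonlinear least-squares, ≥3 experiments in triplicate.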

Vasopressin V1a receptor = Vasopressin V1a receptor (Homo sapiens, UniProt P37288); test: Binding affinity for human Vasopressin V1a receptor
Vasopressin V2 receptor = Vasopressin V2 receptor (Homo sapiens, UniProt P30518); test: Binding affinity towards human Vasopressin V2 receptor
Summary of the method: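 Human V2 receptor stably expressed in CHO cells, butyrate-treated (5 mM, overnight); membranes at 5-10 µg protein/assay competed against 1-3 nM [3H]AVP. Fluorescent ligand ranged 1 pM-1 µM; nonspecific binding defined with 1 µM unlabeled ligand. Incubation 1 h at 30 °C. Ki from nonlinear least-squares fit of two independent experiments, each run in triplicate.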

Oxytocin receptor = biological target: T2, Oxytocin receptor (Homo sapiens, UniProt P30559); test: Binding affinity for human oxytocin receptor
T2 sequence (P30559 whole entry): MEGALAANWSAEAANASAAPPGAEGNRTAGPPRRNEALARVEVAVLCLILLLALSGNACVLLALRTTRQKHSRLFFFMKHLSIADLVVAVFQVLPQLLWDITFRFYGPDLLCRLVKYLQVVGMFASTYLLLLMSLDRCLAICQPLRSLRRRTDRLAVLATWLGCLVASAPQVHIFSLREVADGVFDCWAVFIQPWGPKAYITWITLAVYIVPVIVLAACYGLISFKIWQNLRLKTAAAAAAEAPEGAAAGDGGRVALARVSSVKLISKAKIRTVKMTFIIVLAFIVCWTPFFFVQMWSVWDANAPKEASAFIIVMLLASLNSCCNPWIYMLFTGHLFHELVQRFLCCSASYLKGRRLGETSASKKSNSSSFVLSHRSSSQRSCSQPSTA

Sequence of Vasopressin V1a receptor (P37288 whole entry): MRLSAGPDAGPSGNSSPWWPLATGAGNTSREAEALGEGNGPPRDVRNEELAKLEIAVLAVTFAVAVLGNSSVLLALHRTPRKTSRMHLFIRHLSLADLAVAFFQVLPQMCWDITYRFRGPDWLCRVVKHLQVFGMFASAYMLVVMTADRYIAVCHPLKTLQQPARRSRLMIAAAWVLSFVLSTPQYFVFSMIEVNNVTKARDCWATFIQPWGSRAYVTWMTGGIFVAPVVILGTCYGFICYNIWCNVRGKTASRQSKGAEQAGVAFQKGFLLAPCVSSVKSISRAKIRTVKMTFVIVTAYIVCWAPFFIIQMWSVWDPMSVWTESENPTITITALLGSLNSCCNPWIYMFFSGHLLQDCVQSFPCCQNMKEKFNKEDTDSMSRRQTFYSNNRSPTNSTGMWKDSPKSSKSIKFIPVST
Sequence of Vasopressin V2 receptor (P30518 whole entry): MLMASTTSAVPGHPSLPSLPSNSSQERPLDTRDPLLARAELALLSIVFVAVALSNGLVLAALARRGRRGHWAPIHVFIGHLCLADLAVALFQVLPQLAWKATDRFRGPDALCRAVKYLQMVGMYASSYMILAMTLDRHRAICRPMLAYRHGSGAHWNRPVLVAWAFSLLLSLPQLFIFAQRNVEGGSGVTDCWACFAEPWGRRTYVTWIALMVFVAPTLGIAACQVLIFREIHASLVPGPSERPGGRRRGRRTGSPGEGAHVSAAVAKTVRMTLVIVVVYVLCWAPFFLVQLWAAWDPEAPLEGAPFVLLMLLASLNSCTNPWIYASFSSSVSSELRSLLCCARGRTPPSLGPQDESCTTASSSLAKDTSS

SMILES | Ki (Vasopressin V1b receptor) | Ki (Vasopressin V1a receptor) | Ki (Vasopressin V2 receptor) | Ki (Oxytocin receptor)
CC[C@H](C)[C@@H]1NC(=O)[C@H](Cc2ccc(O)cc2)NC(=O)[C@@H](O)CSSC[C@@H](C(=O)N2CCC[C@H]2C(=O)N[C@@H](CCCCNC(=O)c2ccc3c(c2)C2(OC3=O)c3ccc(O)cc3Oc3cc(O)ccc32)C(=O)NCC(N)=O)NC(=O)[C@H](CC(N)=O)NC(=O)[C@H]([C@@H](C)O)NC1=O (YITNCPK(6FAM)G-NH2; linker N-5 via X1) | 53 nM | 17.3 nM | > 10 µM | 0.32 nM
CC[C@H](C)[C@@H]1NC(=O)[C@H](Cc2ccc(O)cc2)NC(=O)[C@@H](O)CSSC[C@@H](C(=O)N2CCC[C@H]2C(=O)N[C@@H](CCCNC(=O)c2ccc3c(c2)C2(OC3=O)c3ccc(O)cc3Oc3cc(O)ccc32)C(=O)NCC(N)=O)NC(=O)[C@H](CC(N)=O)NC(=O)[C@H]([C@@H](C)O)NC1=O (YITNCP[Orn](6FAM)G-NH2; linker N-5 via X1) | 87 nM | 11.8 nM | > 1 µM | 0.17 nM
CC[C@H](C)[C@@H]1NC(=O)[C@H](Cc2ccc(O)cc2)NC(=O)CCSSC[C@@H](C(=O)N2CCC[C@H]2C(=O)N[C@@H](CCCCNC(=O)c2ccc3c(c2)C2(OC3=O)c3ccc(O)cc3Oc3cc(O)ccc32)C(=O)NCC(N)=O)NC(=O)[C@H](CC(N)=O)NC(=O)[C@H]([C@@H](C)O)NC1=O ([Mpa]YITNCPK(6FAM)G-NH2; disulfide 1-6) | 150 nM | 25.5 nM | > 10 µM | 1.8 nM
CC[C@H](C)[C@@H]1NC(=O)[C@H](Cc2ccc(O)cc2)NC(=O)CCSSC[C@@H](C(=O)N2CCC[C@H]2C(=O)N[C@@H](CCCNC(=O)c2ccc3c(c2)C2(OC3=O)c3ccc(O)cc3Oc3cc(O)ccc32)C(=O)NCC(N)=O)NC(=O)[C@H](CC(N)=O)NC(=O)[C@H]([C@@H](C)O)NC1=O ([Mpa]YITNCP[Orn](6FAM)G-NH2; disulfide 1-6) | 282 nM | 30 nM | > 10 µM | 0.4 nM
